In ChEMBL document CHEMBL3046018, “Design, syntheses and 3D-QSAR studies of novel N-phenyl pyrrolidin-2-ones and N-phenyl-1H-pyrrol-2-ones as protoporphyrinogen oxidase inhibitors” (Bioorg Med Chem, 2010):

How the values were obtained:
Eclipta prostrata = assay: Herbicidal activity against Eclipta prostrata assessed as growth inhibition at 150 g ai/ha using post-emergence protocol under greenhouse conditions measured 15 days after compound treatment; type: functional; conditions: 360 h, read-out: GI
Method in brief: (§1)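 Post-emergence greenhouse spray on pot-grown broadleaf weeds at the 2-leaf stage. Formulation concentrates were diluted with water. Soil was clay, pH 6.5, 1.6% organic matter, 37.3% clay particles, CEC 12.1 mol/kg. The rate was total active ingredient divided by pot surface area. Untreated seedlings and DMF-treated seedlings served as controls.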

Chenopodium album = assay: Herbicidal activity against Chenopodium album assessed as growth inhibition at 150 g ai/ha using post-emergence protocol under greenhouse conditions measured 15 days after compound treatment; type: functional; conditions: 360 h, read-out: GI; method in brief: as §1
Amaranthus retroflexus = assay: Herbicidal activity against Amaranthus retroflexus assessed as growth inhibition at 150 g ai/ha using post-emergence protocol under greenhouse conditions measured 15 days after compound treatment; type: functional; conditions: 360 h, read-out: GI; method in brief: as §1
Brassica juncea = assay: Herbicidal activity against Brassica juncea assessed as growth inhibition at 150 g ai/ha using post-emergence protocol under greenhouse conditions measured 15 days after compound treatment; type: functional; conditions: 360 h, read-out: GI; method in brief: as §1
Setaria viridis = assay: Herbicidal activity against Setaria viridis assessed as growth inhibition at 150 g ai/ha using post-emergence protocol under greenhouse conditions measured 15 days after compound treatment; type: functional; conditions: 360 h, read-out: GI
Method in brief: (§2)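 Grass weeds were grown in pots in the greenhouse and sprayed post-emergence at the 1-leaf stage. The spray was formulation concentrate diluted in water. Soil was clay, pH 6.5, 1.6% organic matter, 37.3% clay particles, CEC 12.1 mol/kg. The g.ai/ha rate was active ingredient over pot surface area. Controls were untreated and DMF-treated seedlings.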

Echinochloa crus-galli = assay: Herbicidal activity against Echinochloa crus-galli (barnyard grass) assessed as growth inhibition at 150 g ai/ha using post-emergence protocol under greenhouse conditions measured 15 days after compound treatment; type: functional; conditions: 360 h, read-out: GI; method in brief: as §2
Digitaria sanguinalis = assay: Herbicidal activity against Digitaria sanguinalis (hairy crabgrass) assessed as growth inhibition at 150 g ai/ha using post-emergence protocol under greenhouse conditions measured 15 days after compound treatment; type: functional; conditions: 360 h, read-out: GI; method in brief: as §2
[1] = biological target: T1, Protoporphyrinogen oxidase (Homo sapiens, UniProt P50336); assay: Inhibition of Homo sapiens (human) protoporphyrinogen oxidase
T1 sequence (P50336 whole entry): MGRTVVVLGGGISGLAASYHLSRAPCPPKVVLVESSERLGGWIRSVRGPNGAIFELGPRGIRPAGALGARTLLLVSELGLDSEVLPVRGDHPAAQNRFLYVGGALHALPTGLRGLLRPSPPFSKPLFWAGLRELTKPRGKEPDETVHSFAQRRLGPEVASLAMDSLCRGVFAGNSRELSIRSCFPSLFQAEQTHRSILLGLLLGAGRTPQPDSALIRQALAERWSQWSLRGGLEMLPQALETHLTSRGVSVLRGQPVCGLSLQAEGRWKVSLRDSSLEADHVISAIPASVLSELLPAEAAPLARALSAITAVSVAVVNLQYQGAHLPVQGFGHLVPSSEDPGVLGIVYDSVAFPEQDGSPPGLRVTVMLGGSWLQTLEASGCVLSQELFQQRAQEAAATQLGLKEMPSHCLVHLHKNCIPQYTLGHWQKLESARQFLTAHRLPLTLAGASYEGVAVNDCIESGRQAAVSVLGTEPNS

Row | Compound | inhibition of growth at 150 g/ha (Eclipta prostrata) [%] | inhibition of growth at 150 g/ha (Chenopodium album) [%] | inhibition of growth at 150 g/ha (Amaranthus retroflexus) [%] | inhibition of growth at 150 g/ha (Brassica juncea) [%] | inhibition of growth at 150 g/ha (Setaria viridis) [%] | inhibition of growth at 150 g/ha (Echinochloa crus-galli) [%] | inhibition of growth at 150 g/ha (Digitaria sanguinalis) [%] | Ki ([1]; read-out: Ki) [µM] | Ki ([1]; read-out: pKi (converted)) [µM]
1 | CCOc1cc(N2CC3=C(CCCC3)C2=O)c(Cl)cc1Cl | 50 | 50 | 50 | < 50 | < 50 | < 50 | < 50 | 0.67 | 
2 | CCOc1cc(N2CC3=C(CCCC3)C2=O)c(F)cc1Cl | 50 | 100 | > 80 | 50 | > 80 | > 80 | > 80 | 0.2 | 
3 | CCCOc1cc(N2CC3=C(CCCC3)C2=O)c(Cl)cc1Cl | < 50 | < 50 | > 80 | < 50 | < 50 | < 50 | < 50 | 0.3 | 
4 | CCCOc1cc(N2CC3=C(CCCC3)C2=O)c(F)cc1Cl | 100 | 100 | > 80 | > 80 | > 80 | > 80 | > 80 | 0.095 | 
5 | C=CCOc1cc(N2CC3=C(CCCC3)C2=O)c(F)cc1Cl | 100 | 100 | 100 | > 80 | > 80 | > 80 | > 80 | 0.12 | 
6 | O=C1C2=C(CCCC2)C(O)N1c1cc(O)c(Br)cc1F (stereo not drawn) | 50 | 50 | 50 | < 50 | < 50 | < 50 | 50 | 19.3 | 
7 | O=C1C2=C(CCCC2)C(O)N1c1cc(OCc2cccc(F)c2)c(Cl)cc1F (stereo not drawn) | 50 | 50 | > 80 | 50 | < 50 | < 50 | 50 | 0.78 | 
8 | COc1cc(N2C(=O)C3CCCCC3C2=O)c(F)cc1Cl (stereo not drawn) | 50 | < 50 | 100 | 50 | 50 | 50 | 50 | 8.22 | 
9 | CCOC(=O)COc1cc(N2C(=O)C3CCCCC3C2=O)c(F)cc1Cl (stereo not drawn) | < 50 | < 50 | < 50 | < 50 | < 50 | < 50 | < 50 | 15.2 | 
10 | CCOC(=O)C(C)Oc1cc(N2C(=O)C3CCCCC3C2=O)c(F)cc1Cl (stereo not drawn) | > 80 | 50 | 100 | 50 | < 50 | < 50 | < 50 | 3.3 | 
11 | O=C1C2CCCCC2C(O)N1c1cc(OC2CCCC2)c(Cl)cc1F (stereo not drawn) | < 50 | < 50 | < 50 | < 50 | < 50 | < 50 | < 50 | 24.6 | 
12 | CC(C)Oc1cc(N2C(=O)C3CCCCC3C2O)c(F)cc1Cl (stereo not drawn) | < 50 | < 50 | < 50 | < 50 | < 50 | < 50 | < 50 | 47.4 | 
13 | COc1cc(N2C(=O)C3CCCCC3C2O)c(F)cc1Cl (stereo not drawn) | < 50 | < 50 | < 50 | < 50 | < 50 | < 50 | < 50 | 131 | 
14 | CCOC(=O)COc1cc(N2C(=O)C3CCCCC3C2O)c(F)cc1Cl (stereo not drawn) | < 50 | < 50 | < 50 | < 50 | < 50 | < 50 | < 50 | 124 | 
15 | CCOC(=O)C(C)Oc1cc(N2C(=O)C3CCCCC3C2O)c(F)cc1Cl (stereo not drawn) | < 50 | < 50 | < 50 | < 50 | < 50 | < 50 | < 50 | 48.1 | 
16 | C#CCOc1cc(N2C(=O)C3CCCCC3C2O)c(F)cc1Cl (stereo not drawn) | < 50 | < 50 | < 50 | < 50 | < 50 | < 50 | < 50 | 63.6 | 
17 | C=CCOc1cc(N2C(=O)C3CCCCC3C2O)c(F)cc1Cl (stereo not drawn) | < 50 | < 50 | < 50 | < 50 | < 50 | < 50 | < 50 | 44.8 | 45.7
18 | CC(C)Oc1cc(N2CC3=C(CCCC3)C2=O)c(F)cc1Cl | > 80 | > 80 | 100 | > 80 | 50 | < 50 | < 50 | 0.69 | 
19 | Nc1cc(N2CC3=C(CCCC3)C2=O)ccc1Cl | < 50 | < 50 | < 50 | < 50 | < 50 | < 50 | < 50 | 27.6 | 
